Measured values reported in ChEMBL document CHEMBL4196017, “Design, synthesis and identification of silicon-containing HCV NS5A inhibitors with pan-genotype activity” (Eur J Med Chem, 2018).

Columns and labels:
[1] = biological target: T1, Cytochrome P450 1A2 (Homo sapiens, UniProt P05177); test: Inhibition of CYP1A2 in human liver microsomes at 1 to 10 uM using phenacetin as substrate preincubated for 5 mins followed by NADPH addition measured after 30 mins by UPLC-MS/MS analysis relative to control; assay type: ADME; conditions: 0.5 h
T1 sequence (P05177 whole entry): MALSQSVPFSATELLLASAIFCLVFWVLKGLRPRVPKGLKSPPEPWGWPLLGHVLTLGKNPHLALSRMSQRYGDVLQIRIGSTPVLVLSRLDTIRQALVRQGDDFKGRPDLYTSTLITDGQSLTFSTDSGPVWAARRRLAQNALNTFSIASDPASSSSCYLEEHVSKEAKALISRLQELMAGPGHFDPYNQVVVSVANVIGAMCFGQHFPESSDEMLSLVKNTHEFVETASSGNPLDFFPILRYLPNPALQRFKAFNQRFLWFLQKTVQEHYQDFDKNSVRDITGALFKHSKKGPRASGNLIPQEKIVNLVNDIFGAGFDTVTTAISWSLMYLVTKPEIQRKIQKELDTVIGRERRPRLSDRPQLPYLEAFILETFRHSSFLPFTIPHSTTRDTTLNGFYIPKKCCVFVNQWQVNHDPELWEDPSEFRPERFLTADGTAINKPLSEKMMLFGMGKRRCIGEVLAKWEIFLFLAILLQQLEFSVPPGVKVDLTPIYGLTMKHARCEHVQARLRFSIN

[2] = AUC (0 to t) in beagle dog at 2 mg/kg, po administered as single dose by UPLC-MS/MS analysis; assay type: ADME, organism-based, Canis lupus familiaris; conditions: in vivo
[3] = Apparent permeability from basolateral to apical side in human Caco2 cells after 90 mins by UPLC-MS/MS analysis; assay type: ADME, cell-based; conditions: Caco-2
Method in brief: (§1)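 Caco-2 cells on Transwell inserts grown 21-23 days to TEER ≥200 Ω cm²; rinsed with warm HBSS, preincubated 30 min at 37 °C in 2% BSA with or without inhibitor; compound in 2% BSA added apical or basolateral, 90 min at 37 °C; receiver sampled, UPLC-MS/MS; duplicate; Papp calculated.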

[4] = Cytotoxicity against HUVEC assessed as growth inhibition at 50 uM relative to control; assay type: cell-based; conditions: human, read-out: GI
Method in brief: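 HUVEC from healthy donors exposed to compound at 50 µM; percent inhibition reported as mean of n = 3.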

[5] = Protein binding in human plasma at 10 uM after 6 hrs by UPLC-MS/MS based equilibrium dialysis method; assay type: ADME, cell-free; conditions: read-out: PPB (converted)
Method in brief: (§2)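 Equilibrium dialysis: plasma (pH 7.4) preincubated 15 min at 37 °C, spiked with compound at 1 or 10 µM (0.5% DMSO final); dialysed against 100 mM phosphate buffer pH 7.4, 6 h at 37 °C, 100 rpm; donor and receiver samples analysed by UPLC-MS/MS.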

[6] = biological target: Cytochrome P450 2D6 (Homo sapiens, UniProt P10635); test: Inhibition of CYP2D6 in human liver microsomes at 1 to 10 uM using dextromethorphan as substrate preincubated for 5 mins followed by NADPH addition measured after 30 mins by UPLC-MS/MS analysis relative to control; assay type: ADME; conditions: 0.5 h
[7] = Ratio of drug uptake in Sprague-Dawley rat liver to plasma at 10 mg/kg, ig administered as single dose measured after 24 hrs by UPLC-MS/MS analysis; assay type: ADME, organism-based; conditions: po
[8] = Protein binding in rat plasma at 10 uM after 6 hrs by UPLC-MS/MS based equilibrium dialysis method; assay type: ADME, cell-free; conditions: read-out: PPB (converted); method in brief: as §2
[9] = biological target: Cytochrome P450 2C19 (Homo sapiens, UniProt P33261); test: Inhibition of CYP2C19 in human liver microsomes at 1 to 10 uM using (S)-mephenytoin as substrate preincubated for 5 mins followed by NADPH addition measured after 30 mins by UPLC-MS/MS analysis relative to control; assay type: ADME; conditions: 0.5 h
[10] = Apparent permeability from apical to basolateral side in human Caco2 cells after 90 mins by UPLC-MS/MS analysis; assay type: ADME, cell-based; conditions: Caco-2; method in brief: as §1
[11] = Metabolic stability in human liver microsomes assessed as parent compound remaining at 0.2 uM preincubated for 5 mins followed by NADPH addition measured up to 60 mins by UPLC-MS/MS analysis; assay type: ADME, microsome; conditions: read-out: Stability
Method in brief: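 Pooled mouse, rat or human liver microsomes 0.2 mg/mL with 1 mM NADPH, 5 mM MgCl2, 100 mM potassium phosphate pH 7.4 and 0.2 µM compound; 5-min preincubation at 37 °C, NADPH start, sampled at 5, 15, 30, 60 min; ice-cold acetonitrile stop; UPLC-MS/MS; percent parent remaining at 60 min.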

[12] = Cmax in mouse at 10 mg/kg, ig administered as single dose by UPLC-MS/MS analysis; assay type: ADME, organism-based; design: dose 10 mg/kg, route intragastric; conditions: in vivo, po
Method in brief: (§3)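 Adult male mice (12 h light-dark, 22 °C, 55% humidity) fasted 12 h with free water, then given a single 10 mg/kg intragastric dose; plasma concentrations by UPLC-MS/MS; PK parameters calculated by software.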

[13] = Protein binding in dog plasma at 1 uM after 6 hrs by UPLC-MS/MS based equilibrium dialysis method; assay type: ADME, cell-free, Canis lupus familiaris; conditions: read-out: PPB (converted); method in brief: as §2
[14] = Half life in mouse at 10 mg/kg, ig administered as single dose by UPLC-MS/MS analysis; assay type: ADME, organism-based; conditions: in vivo, po; method in brief: as §3
[15] = biological target: hERG (KCNH2) (Homo sapiens, UniProt Q12809); test: Inhibition of human ERG assessed as reduction in peak tail current at 3 uM at holding potential of -80 mV by patch clamp method relative to control
Method in brief: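 Whole-cell patch clamp, room temperature; hold -80 mV, 2 s +50 mV depolarization then 3 s -50 mV repolarization every 30 s; peak tail current referenced to initial 50 ms step to -50 mV; 3 min vehicle stabilization, then test solution until stable (<5% over ~5 sweeps) or 6 min max; mean ± SD, n = 3.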

[16] = Efflux ratio of apparent permeability in human Caco2 cells after 90 mins by UPLC-MS/MS analysis; assay type: ADME, cell-based; conditions: Caco-2; method in brief: as §1
[17] = biological target: Cytochrome P450 3A4 (Homo sapiens, UniProt P08684); test: Inhibition of CYP3A4 in human liver microsomes at 1 to 10 uM using midazolam as substrate preincubated for 5 mins followed by NADPH addition measured after 30 mins by UPLC-MS/MS analysis relative to control; assay type: ADME; conditions: 0.5 h
[18] = Ratio of drug uptake in Sprague-Dawley rat liver to plasma at 10 mg/kg, ig administered as single dose measured after 0.5 hrs by UPLC-MS/MS analysis; assay type: ADME, organism-based; conditions: po
[19] = Protein binding in human plasma at 1 uM after 6 hrs by UPLC-MS/MS based equilibrium dialysis method; assay type: ADME, cell-free; conditions: read-out: PPB (converted); method in brief: as §2
[20] = Protein binding in mouse plasma at 1 uM after 6 hrs by UPLC-MS/MS based equilibrium dialysis method; assay type: ADME, cell-free; conditions: read-out: PPB (converted); method in brief: as §2
[21] = Tmax in beagle dog at 2 mg/kg, po administered as single dose by UPLC-MS/MS analysis; assay type: ADME, organism-based, Canis lupus familiaris; conditions: in vivo
[22] = Ratio of drug uptake in Sprague-Dawley rat liver to plasma at 10 mg/kg, ig administered as single dose measured after 8 hrs by UPLC-MS/MS analysis; assay type: ADME, organism-based; conditions: po
[23] = Protein binding in rat plasma at 1 uM after 6 hrs by UPLC-MS/MS based equilibrium dialysis method; assay type: ADME, cell-free; conditions: read-out: PPB (converted); method in brief: as §2

Cytochrome P450 3A4, sequence (P08684 whole entry): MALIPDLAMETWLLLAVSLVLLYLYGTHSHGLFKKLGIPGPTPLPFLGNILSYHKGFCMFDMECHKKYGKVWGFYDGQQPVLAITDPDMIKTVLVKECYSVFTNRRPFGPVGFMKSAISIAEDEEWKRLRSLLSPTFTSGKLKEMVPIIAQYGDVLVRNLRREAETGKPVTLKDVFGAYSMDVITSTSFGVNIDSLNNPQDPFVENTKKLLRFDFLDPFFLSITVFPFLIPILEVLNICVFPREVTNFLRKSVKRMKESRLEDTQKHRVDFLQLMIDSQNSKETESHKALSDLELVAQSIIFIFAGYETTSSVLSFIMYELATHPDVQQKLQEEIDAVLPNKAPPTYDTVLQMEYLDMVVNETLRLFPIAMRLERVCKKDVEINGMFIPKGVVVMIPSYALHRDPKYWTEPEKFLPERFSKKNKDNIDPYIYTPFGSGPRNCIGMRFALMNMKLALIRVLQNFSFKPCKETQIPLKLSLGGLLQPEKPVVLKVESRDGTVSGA
Cytochrome P450 2C19, sequence (P33261 whole entry): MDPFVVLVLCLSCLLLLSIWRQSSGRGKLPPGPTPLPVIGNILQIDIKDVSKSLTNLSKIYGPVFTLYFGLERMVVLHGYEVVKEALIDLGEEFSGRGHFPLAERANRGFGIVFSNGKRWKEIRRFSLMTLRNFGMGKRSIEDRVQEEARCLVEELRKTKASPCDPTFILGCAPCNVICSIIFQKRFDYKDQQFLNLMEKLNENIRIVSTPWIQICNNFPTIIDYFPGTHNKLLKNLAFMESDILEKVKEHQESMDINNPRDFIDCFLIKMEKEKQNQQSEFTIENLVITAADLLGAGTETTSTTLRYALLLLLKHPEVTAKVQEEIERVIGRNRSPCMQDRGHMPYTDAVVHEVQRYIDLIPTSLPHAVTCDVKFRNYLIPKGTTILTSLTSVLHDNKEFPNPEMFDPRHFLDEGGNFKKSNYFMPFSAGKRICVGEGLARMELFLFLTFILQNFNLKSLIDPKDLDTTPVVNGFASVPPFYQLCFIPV
hERG (KCNH2), sequence (Q12809 whole entry): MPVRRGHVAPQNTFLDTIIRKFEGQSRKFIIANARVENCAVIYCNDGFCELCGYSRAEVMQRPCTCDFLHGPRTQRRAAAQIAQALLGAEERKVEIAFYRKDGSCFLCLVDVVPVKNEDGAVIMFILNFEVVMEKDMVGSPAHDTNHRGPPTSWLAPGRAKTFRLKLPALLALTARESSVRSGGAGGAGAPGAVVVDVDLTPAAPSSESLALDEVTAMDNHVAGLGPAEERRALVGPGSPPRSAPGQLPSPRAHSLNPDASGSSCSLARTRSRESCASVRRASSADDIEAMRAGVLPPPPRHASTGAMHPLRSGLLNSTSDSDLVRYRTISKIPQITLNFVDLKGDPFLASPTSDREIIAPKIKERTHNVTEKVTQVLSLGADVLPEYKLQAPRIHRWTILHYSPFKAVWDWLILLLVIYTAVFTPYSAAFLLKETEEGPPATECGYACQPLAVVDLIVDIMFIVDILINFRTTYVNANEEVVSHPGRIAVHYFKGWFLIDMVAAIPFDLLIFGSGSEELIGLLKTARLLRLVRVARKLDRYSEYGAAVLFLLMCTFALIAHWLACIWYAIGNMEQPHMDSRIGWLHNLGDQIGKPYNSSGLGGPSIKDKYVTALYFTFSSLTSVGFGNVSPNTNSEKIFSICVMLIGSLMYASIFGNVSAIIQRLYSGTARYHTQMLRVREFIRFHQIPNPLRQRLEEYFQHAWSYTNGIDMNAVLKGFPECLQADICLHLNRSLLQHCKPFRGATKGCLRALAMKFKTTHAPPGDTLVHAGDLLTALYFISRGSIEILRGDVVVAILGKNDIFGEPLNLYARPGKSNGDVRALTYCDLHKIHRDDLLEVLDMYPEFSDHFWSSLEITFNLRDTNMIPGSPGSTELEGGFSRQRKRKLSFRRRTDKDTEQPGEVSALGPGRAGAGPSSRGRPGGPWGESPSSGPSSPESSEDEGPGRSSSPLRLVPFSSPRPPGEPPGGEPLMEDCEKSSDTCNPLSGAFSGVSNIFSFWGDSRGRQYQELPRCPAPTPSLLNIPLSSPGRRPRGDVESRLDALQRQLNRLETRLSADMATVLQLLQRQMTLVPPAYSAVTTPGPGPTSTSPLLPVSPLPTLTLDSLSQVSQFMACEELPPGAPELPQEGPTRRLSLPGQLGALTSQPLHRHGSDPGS
Cytochrome P450 2D6, sequence (P10635 whole entry): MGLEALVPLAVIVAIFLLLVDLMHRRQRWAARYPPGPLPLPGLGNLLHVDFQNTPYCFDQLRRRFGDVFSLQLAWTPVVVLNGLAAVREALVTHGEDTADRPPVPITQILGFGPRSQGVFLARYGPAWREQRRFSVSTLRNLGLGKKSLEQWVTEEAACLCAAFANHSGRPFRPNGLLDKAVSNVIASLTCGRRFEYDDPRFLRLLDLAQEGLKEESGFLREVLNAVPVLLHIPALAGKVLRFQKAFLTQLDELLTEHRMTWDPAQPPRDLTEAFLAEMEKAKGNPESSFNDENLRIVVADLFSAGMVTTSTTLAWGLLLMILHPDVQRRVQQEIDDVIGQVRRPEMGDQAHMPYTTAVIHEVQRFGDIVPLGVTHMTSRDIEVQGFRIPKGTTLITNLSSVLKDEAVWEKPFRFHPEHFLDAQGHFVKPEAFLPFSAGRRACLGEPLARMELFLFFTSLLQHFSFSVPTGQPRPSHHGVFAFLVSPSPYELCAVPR

| Structure (SMILES) | inhibition (INH) [1] | AUC(0-t) [2] [ng·h/mL] | Papp B→A at 1.5 h [3] [×10⁻⁶ cm/s] | inhibition at 50 µM [4] [%] | fraction unbound at 6 h, 10 µM [5] | inhibition (INH) [6] | Kp at 24 h [7] | fraction unbound at 6 h, 10 µM [8] | inhibition (INH) [9] | Papp A→B at 1.5 h [10] [×10⁻⁶ cm/s] | remaining at 1 h, 0.2 µM [11] [%] | Cmax [12] [ng/mL] | fraction unbound at 6 h, 1 µM [13] | half-life [14] [h] | inhibition at 3 µM [15] [%] | efflux ratio at 1.5 h [16] | inhibition (INH) [17] | Kp at 0.5 h [18] | fraction unbound at 6 h, 1 µM [19] | fraction unbound at 6 h, 1 µM [20] | also measured |
| --- | --- | --- | --- | --- | --- | --- | --- | --- | --- | --- | --- | --- | --- | --- | --- | --- | --- | --- | --- | --- | --- |
| CC[Si](CC)(CC)c1ccc(N2[C@H](c3ccc(NC(=O)[C@@H]4CCCN4C(=O)[C@@H](NC(=O)OC)C(C)C)cc3)CC[C@H]2c2ccc(NC(=O)[C@@H]3CCCN3C(=O)[C@@H](NC(=O)OC)C(C)C)cc2)cc1 | Not Active | 605 | 0.05 | 16.6 | 8e-05 | Not Active | 31.9 | 0.00017 | Not Active | 0.07 | 85.6 | 198 | 4e-05 | 22.5 | 6.9 | 0.8 | Not Active | 7.22 | 8e-05 | 8e-05 | Tmax [21]: 10.5 h; Kp at 8 h [22]: 52.9; fraction unbound at 6 h, 1 µM [23]: 9e-05 |
| COC(=O)N[C@H](C(=O)N1CCC[C@H]1C(=O)Nc1ccc([C@@H]2CC[C@@H](c3ccc(NC(=O)[C@@H]4CCCN4C(=O)[C@@H](NC(=O)OC)C(C)C)cc3)N2c2ccc(C(C)(C)C)cc2)cc1)C(C)C [OMBITASVIR] | Not Active | 188 | 0.54 | 11.8 | 4e-05 | Not Active | 22.3 | 1e-05 | Not Active | 0.08 | 96.2 | 583 | 2e-05 | 7.7 | 1.1 | 6.7 | Not Active | 43.4 | 3e-05 | 4e-05 | Tmax [21]: 8.3 h; Kp at 8 h [22]: 33.5; fraction unbound at 6 h, 1 µM [23]: 2e-05 |
